# According to ChEMBL document CHEMBL3616436, “Synthesis, cytotoxicity and antimicrobial activity of thiourea derivatives incorporating 3-(trifluoromethyl)phenyl moiety” (Eur J Med Chem, 2015):
# Active and inactive are the calls of the source. The rule behind the calls is not given here.
# Key:
# [1] = tested on: Mycobacterium tuberculosis; assay: Antimycobacterial activity against Mycobacterium tuberculosis H37Rv ATCC 25618; format: functional
# Outline: (§1)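 Classical test-tube successive-dilution method in Youmans' modification of Proskauer and Beck liquid medium with 10% bovine serum. Inoculum came from 14-day cultures. DMSO stock was 10 mg/mL, diluted geometrically in medium. Tubes were incubated at 37 °C. Concentrations tested were 3.1, 6.2, 12.5, 25, 50 and 100 µg/ml. MIC is the minimum concentration inhibiting growth relative to compound-free tubes.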
# Vaccinia virus = assay: Antiviral activity against Human Vaccinia virus ATCC VR-1549 infected in African green monkey Vero 76 cells assessed as reduction of virus-plaque formation after 3 days by crystal violet staining; format: functional, organism-based; conditions: Orthopoxvirus vaccinia, ATCC VR-1549, Vero, 72 h
# [2] = tested on: Vesicular stomatitis virus; assay: Antiviral activity against Vesicular stomatitis virus ATCC VR 1540 infected in African green monkey Vero 76 cells assessed as reduction of virus-plaque formation after 2 days by crystal violet staining; format: functional, organism-based; conditions: ATCC VR 1540, Vero, 48 h
# Yellow fever virus = assay: Antiviral activity against Yellow fever virus 17D infected in BHK cells assessed as protection against virus-induced cytopathogenicity after 3 to 4 days by MTT assay; format: functional, cell-based
# CCRF-CEM = assay: Cytotoxicity against human CCRF-CEM cells after 96 hrs by MTT assay; format: functional
# Outline: (§2)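 Leukaemia/lymphoma lines seeded at 1×10^5 cells/ml in RPMI-1640 with 10% FCS and penicillin/streptomycin; incubated with serial dilutions at 37°C, 5% CO2; viability by MTT after 96 h; value is concentration reducing proliferation by 50%, with untreated controls undergoing at least three rounds of multiplication.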
# Proteus vulgaris = assay: Antimicrobial activity against Proteus vulgaris NCTC 4635 at 400 ug after 18 hrs by disc-diffusion method; format: functional
# Outline: (§3)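 Disc diffusion on Mueller-Hinton II agar per CLSI; 9 mm paper discs loaded with 400 µg compound from DMSO solution, dried, placed on agar; growth inhibition zone diameter read after 18 h at 35°C.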
# Bacillus subtilis = assay: Antimicrobial activity against Bacillus subtilis ATCC 6633 at 400 ug after 18 hrs by disc-diffusion method; format: functional; conditions: ATCC 6633, 18 h, read-out: IZ; outline: as §3
# Staphylococcus aureus [3] = assay: Antimicrobial activity against Staphylococcus aureus ATCC 25923 at 400 ug after 18 hrs by disc-diffusion method; format: functional; conditions: ATCC 25923, 18 h, read-out: IZ; outline: as §3
# Staphylococcus aureus [4] = assay: Antimicrobial activity against Staphylococcus aureus NCTC 4163 after 18 hrs by twofold serial microdilution method; format: functional; conditions: NCTC 4163, 18 h
# [5] = Cytotoxicity against BHK cells assessed as cell viability after 48 to 96 hrs by MTT assay; format: cell-based, Mesocricetus auratus; conditions: hamster
# Bacillus cereus = assay: Antimicrobial activity against Bacillus cereus ATCC 11778 at 400 ug after 18 hrs by disc-diffusion method; format: functional; conditions: ATCC 11778, 18 h, read-out: IZ; outline: as §3
# Staphylococcus aureus [6] = assay: Antimicrobial activity against Staphylococcus aureus NCTC 4163 at 400 ug after 18 hrs by disc-diffusion method; format: functional; conditions: NCTC 4163, 18 h, read-out: IZ; outline: as §3
# Enterococcus hirae = assay: Antimicrobial activity against Enterococcus hirae ATCC 10541 at 400 ug after 18 hrs by disc-diffusion method; format: functional; outline: as §3
# [7] = tested on: Staphylococcus epidermidis; assay: Antimicrobial activity against Staphylococcus epidermidis ATCC 12228 after 18 hrs by twofold serial microdilution method; format: functional; conditions: ATCC 12228, 18 h
# [8] = tested on: Staphylococcus epidermidis; assay: Antimicrobial activity against Staphylococcus epidermidis ATCC 35984 at 400 ug after 18 hrs by disc-diffusion method; format: functional; conditions: ATCC 35984, 18 h, read-out: IZ; outline: as §3
# Human alphaherpesvirus 1 = assay: Antiviral activity against Human herpesvirus 1 KOS ATCC VR-1493 infected in African green monkey Vero 76 cells assessed as reduction of virus-plaque formation after 3 days by crystal violet staining; format: functional, organism-based; conditions: Human alphaherpesvirus 1, KOS ATCC VR1493, Vero, 72 h
# Outline: (§4)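 Plaque reduction: Vero-76 at 2x10^5 cells/well grown to confluent monolayers, infected 2 h at 50–100 PFU/well; after removing unadsorbed virus, overlay of D-MEM, 1% inactivated FBS, 0.75% methylcellulose with or without serial compound dilutions; 3 days at 37°C, fixed and stained with crystal violet in 50% ethanol, plaques counted; EC50 by linear regression.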
# [9] = tested on: Mammalian orthoreovirus 1; assay: Antiviral activity against Reovirus type-1 ATCC VR-214 infected in BHK cells assessed as protection against virus-induced cytopathogenicity after 3 to 4 days by MTT assay; format: functional, cell-based; conditions: Mammalian orthoreovirus 1, ATCC VR-214, BHK
# Outline: (§5)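 Cells seeded in 96-well plates (BHK 5x10^4, MDBK 3x10^4 cells/well), grown overnight to confluence, infected at m.o.i. 0.01 (BHK for Reo-1, MDBK for BVDV); serial compound dilutions in maintenance medium with 0.5% inactivated FBS added after 1 h; viability by MTT after 3–4 days at 37°C; EC50 for 50% protection by linear regression.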
# [10] = Cytotoxicity against bovine MDBK cells assessed as cell viability after 48 to 96 hrs by MTT assay; format: cell-based, Bos taurus; conditions: cattle
# WIL2-NS = assay: Cytotoxicity against human WIL2-NS cells after 96 hrs by MTT assay; format: functional; outline: as §2
# CCRF-SB = assay: Cytotoxicity against human CCRF-SB cells after 96 hrs by MTT assay; format: functional; outline: as §2
# [11] = tested on: Staphylococcus epidermidis; assay: Antimicrobial activity against Staphylococcus epidermidis ATCC 12228 at 400 ug after 18 hrs by disc-diffusion method; format: functional; conditions: ATCC 12228, 18 h, read-out: IZ; outline: as §3
# Enterococcus faecalis = assay: Antimicrobial activity against Enterococcus faecalis ATCC 29212 at 400 ug after 18 hrs by disc-diffusion method; format: functional; outline: as §3
# [12] = Cytotoxicity against human MT4 cells; format: cell-based
# [13] = Antiviral activity against Bovine viral diarrhea virus 1-NADL ATCC VR-534 infected in MDBK cells assessed as protection against virus-induced cytopathogenicity after 3 to 4 days by MTT assay; format: functional, cell-based; conditions: Bovine viral diarrhea virus isolates and strains, ATCC VR-534, MDBK; outline: as §5
# Micrococcus luteus [14] = assay: Antimicrobial activity against Micrococcus luteus ATCC 10240 at 400 ug after 18 hrs by disc-diffusion method; format: functional; conditions: ATCC 10240, 18 h, read-out: IZ; outline: as §3
# [15] = tested on: Mycobacterium tuberculosis; assay: Antimycobacterial activity against drug-sensitive Mycobacterium tuberculosis Spec. 192; format: functional; outline: as §1
# Coxsackievirus B5 = assay: Antiviral activity against Human coxsackievirus B5 ATCC VR-29 infected in African green monkey Vero 76 cells assessed as reduction of virus-plaque formation after 3 days by crystal violet staining; format: functional, organism-based; conditions: Enterovirus B, ATCC VR-29, Vero, 72 h; outline: as §4
# Poliovirus 1 = assay: Antiviral activity against Poliovirus type 1 ATCC VR-1562 infected in African green monkey Vero 76 cells assessed as reduction of virus-plaque formation after 2 days by crystal violet staining; format: functional, organism-based; conditions: Enterovirus C, ATCC VR-1562, Vero, 48 h
# [16] = tested on: Staphylococcus epidermidis; assay: Antimicrobial activity against Staphylococcus epidermidis ATCC 35984 after 18 hrs by twofold serial microdilution method; format: functional; conditions: ATCC 35984, 18 h
# Staphylococcus aureus [17] = assay: Antimicrobial activity against Staphylococcus aureus ATCC 25923 after 18 hrs by twofold serial microdilution method; format: functional; conditions: ATCC 25923, 18 h
# [18] = tested on: Human immunodeficiency virus 1; assay: Antiviral activity against HIV1 3B infected in human MT4 cells assessed as protection against virus-induced cytopathogenicity by MTT assay; format: functional, organism-based; conditions: Human immunodeficiency virus 1, 3B
# Staphylococcus aureus [19] = assay: Antimicrobial activity against Staphylococcus aureus ATCC 29213 after 18 hrs by twofold serial microdilution method; format: functional; conditions: ATCC 29213, 18 h
# Staphylococcus aureus [20] = assay: Antimicrobial activity against Staphylococcus aureus ATCC 6538 after 18 hrs by twofold serial microdilution method; format: functional; conditions: ATCC 6538, 18 h
# [21] = Cytotoxicity against African green monkey Vero 76 cells assessed as cell viability after 48 to 96 hrs by crystal violet staining; format: cell-based; conditions: chlorocebus sabaeus
# Staphylococcus aureus [22] = assay: Antimicrobial activity against Staphylococcus aureus ATCC 29213 at 400 ug after 18 hrs by disc-diffusion method; format: functional; conditions: ATCC 29213, 18 h, read-out: IZ; outline: as §3
# Micrococcus luteus [23] = assay: Antimicrobial activity against Micrococcus luteus ATCC 9341 at 400 ug after 18 hrs by disc-diffusion method; format: functional; conditions: ATCC 9341, 18 h, read-out: IZ; outline: as §3
# Staphylococcus aureus [24] = assay: Antimicrobial activity against Staphylococcus aureus ATCC 6538 at 400 ug after 18 hrs by disc-diffusion method; format: functional; conditions: ATCC 6538, 18 h, read-out: IZ; outline: as §3
# Escherichia coli [25] = assay: Antimicrobial activity against Escherichia coli NCTC 8196 after 18 hrs by twofold serial microdilution method; format: functional, organism-based
# [26] = tested on: Bordetella bronchiseptica; assay: Antimicrobial activity against Bordetella bronchiseptica ATCC 4617 after 18 hrs by twofold serial microdilution method; format: functional, organism-based
# Candida albicans [27] = assay: Antimicrobial activity against Candida albicans ATCC 90028 after 24 hrs by twofold serial microdilution method; format: functional, organism-based
# Pseudomonas aeruginosa [28] = assay: Antimicrobial activity against Pseudomonas aeruginosa ATCC 27863 after 18 hrs by twofold serial microdilution method; format: functional, organism-based
# Pseudomonas aeruginosa [29] = assay: Antimicrobial activity against Pseudomonas aeruginosa ATCC 15442 after 18 hrs by twofold serial microdilution method; format: functional, organism-based
# Candida albicans [30] = assay: Antimicrobial activity against Candida albicans ATCC 10231 after 24 hrs by twofold serial microdilution method; format: functional, organism-based
# Escherichia coli [31] = assay: Antimicrobial activity against Escherichia coli ATCC 25922 after 18 hrs by twofold serial microdilution method; format: functional, organism-based
# Candida parapsilosis = assay: Antimicrobial activity against Candida parapsilosis ATCC 22019 after 24 hrs by twofold serial microdilution method; format: functional, organism-based
# Escherichia coli [32] = assay: Antimicrobial activity against Escherichia coli ATCC 10538 after 18 hrs by twofold serial microdilution method; format: functional, organism-based
# Pseudomonas aeruginosa [33] = assay: Antimicrobial activity against Pseudomonas aeruginosa NCTC 6749 after 18 hrs by twofold serial microdilution method; format: functional, organism-based
smiles,measurement,setting,value
N#Cc1ccc(NC(=S)Nc2cccc(C(F)(F)F)c2)cc1,MIC,[1],> 100 µg/mL
same,EC50,Vaccinia virus,> 10 µM
same,EC50,[2],> 10 µM
same,EC50,Yellow fever virus,> 9.5 µM
same,CC50,CCRF-CEM,8.7 µM
same,inhibition zone (IZ),Proteus vulgaris,inactive
same,zone of inhibition at 400 µg/disc,Bacillus subtilis,19 mm
same,zone of inhibition at 400 µg/disc,Staphylococcus aureus [3],19 mm
same,MIC,Staphylococcus aureus [4],128 µg/mL
same,CC50,[5],9.5 µM
same,zone of inhibition at 400 µg/disc,Bacillus cereus,19 mm
same,zone of inhibition at 400 µg/disc,Staphylococcus aureus [6],20 mm
same,inhibition zone (IZ),Enterococcus hirae,inactive
same,MIC,[7],64 µg/mL
same,zone of inhibition at 400 µg/disc,[8],20 mm
same,EC50,Human alphaherpesvirus 1,> 10 µM
same,EC50,[9],> 9.5 µM
same,CC50,[10],10 µM
same,CC50,WIL2-NS,9.2 µM
same,CC50,CCRF-SB,8.3 µM
same,zone of inhibition at 400 µg/disc,[11],18 mm
same,inhibition zone (IZ),Enterococcus faecalis,inactive
same,CC50,[12],7 µM
same,EC50,[13],> 10 µM
same,zone of inhibition at 400 µg/disc,Micrococcus luteus [14],16 mm
same,MIC,[15],> 100 µg/mL
same,EC50,Coxsackievirus B5,> 10 µM
same,EC50,Poliovirus 1,> 10 µM
same,MIC,[16],64 µg/mL
same,MIC,Staphylococcus aureus [17],64 µg/mL
same,EC50,[18],> 7 µM
same,MIC,Staphylococcus aureus [19],64 µg/mL
same,MIC,Staphylococcus aureus [20],64 µg/mL
same,CC50,[21],10 µM
same,zone of inhibition at 400 µg/disc,Staphylococcus aureus [22],18 mm
same,zone of inhibition at 400 µg/disc,Micrococcus luteus [23],18 mm
same,zone of inhibition at 400 µg/disc,Staphylococcus aureus [24],22 mm
FC(F)(F)c1cccc(NC(=S)NC2CCCCC2)c1,MIC,[1],> 100 µg/mL
same,Activity,Escherichia coli [25],inactive
same,Activity,[26],inactive
same,Activity,Candida albicans [27],inactive
same,EC50,Vaccinia virus,> 60 µM
same,EC50,[2],> 60 µM
same,EC50,Yellow fever virus,> 14 µM
same,Activity,Pseudomonas aeruginosa [28],inactive
same,CC50,[5],14 µM
same,Activity,Pseudomonas aeruginosa [29],inactive
same,Activity,Candida albicans [30],inactive
same,Activity,Escherichia coli [31],inactive
same,Activity,Candida parapsilosis,inactive
same,Activity,Escherichia coli [32],inactive
same,EC50,Human alphaherpesvirus 1,> 60 µM
same,EC50,[9],> 14 µM
same,CC50,[10],48 µM
same,Activity,Pseudomonas aeruginosa [33],inactive
same,CC50,[12],45 µM
same,EC50,[13],> 48 µM
same,MIC,[15],> 100 µg/mL
same,EC50,Coxsackievirus B5,> 60 µM
same,EC50,Poliovirus 1,> 60 µM
same,EC50,[18],> 45 µM
same,CC50,[21],60 µM
COc1cccc2c1C(=O)c1c(O)c3c(c(O)c1C2=O)C[C@@](O)(C(=O)CO)C[C@@H]3O[C@H]1C[C@H](N)[C@H](O)[C@H](C)O1 [DOXORUBICIN],CC50,CCRF-CEM,0.02 µM
same,CC50,WIL2-NS,0.02 µM
same,CC50,CCRF-SB,0.03 µM
